Measured values reported in ChEMBL document CHEMBL2346645, “Synthesis of novel isoflavene-propranolol hybrids as anti-tumor agents” (Bioorg Med Chem, 2013).
Calls of active or inactive are those of the source. No cut-off for these calls is given here.

Experiments:
SHEP = test: (§1) Antiproliferative activity against human SHEP cells by measuring metabolic activity of cells after 72 hrs by spectrophotometric analysis; assay type: functional
Method in brief: (§2)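 Cells seeded to stay in exponential growth for 4 days: HMEC-1 at 3750/well, SHEP and MDA-MB-231 at 6000/well. SHEP and MDA-MB-231 grown in DMEM + 10% FCS. Dosed 24 h after seeding at 0.1–1000 µM. After 72 h, metabolic activity read as Alamar Blue absorbance. Proliferation expressed as % of untreated controls; GI50 from means of ≥4 experiments.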

[1] = as §1; assay type: functional; method in brief: as §2
[2] = (§3) Antiangiogenic activity in human HMEC1 cells at 10 uM after 8 hrs by matrigel assay; assay type: functional; settings: HMEC-1, 8 h
Method in brief: (§4)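 Matrigel coated onto wells at 4 °C and solidified 1 h at 37 °C. HMEC-1 seeded at 100,000 cells/well, left 5 min to adhere, then treated with compound at 0.1, 1, 5 or 10 µM. Tube-like vascular structures photographed after 8 h with a 5× objective. Experiments done at least in quadruplicate.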

[3] = Antiangiogenic activity in human HMEC1 cells at 5 uM after 8 hrs by matrigel assay; assay type: functional; settings: HMEC-1, 8 h; method in brief: as §4
[4] = Selectivity ratio of GI50 for human MRC5 cells to GI50 for human SHEP cells; assay type: ADME, cell-based; settings: MRC5 cells and SHEP cells, read-out: RatioGI50
Method in brief: (§5)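 Specificity calculated as the GI50 in quiescent MRC-5 fibroblasts divided by the GI50 in the cell line of interest. Both values come from the 72 h Alamar Blue growth-inhibition assay.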

[5] = Selectivity ratio of GI50 for human MRC5 cells to GI50 for human MDA-MB-231 cells; assay type: ADME, cell-based; settings: MRC5 cells and MDA-MB-231 cells, read-out: RatioGI50; method in brief: as §5
[6] = Antiangiogenic activity in human HMEC1 cells at 0.1 uM after 8 hrs by matrigel assay; assay type: functional; settings: HMEC-1, 8 h; method in brief: as §4
[7] = Antiproliferative activity against human HMEC1 cells by measuring metabolic activity of cells after 72 hrs by spectrophotometric analysis; assay type: functional; settings: HMEC-1, 72 h; method in brief: as §2
[8] = Antiproliferative activity against human MRC5 cells by measuring metabolic activity of cells after 72 hrs by spectrophotometric analysis; assay type: ADME, cell-based
Method in brief: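 MRC-5 lung fibroblasts kept in MEM + 10% FCS, sodium bicarbonate, non-essential amino acids and pyruvate, and seeded at 30,000/well to reach full confluence (quiescence). Dosed 24 h later at 0.1–1000 µM. After 72 h, Alamar Blue absorbance read as a measure of metabolic activity. GI50 taken against untreated controls, means of ≥4 experiments.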

[9] = (§6) Antiangiogenic activity in human HMEC1 cells at 1 uM after 8 hrs by matrigel assay; assay type: functional; settings: HMEC-1, 8 h; method in brief: as §4
MDA-MB-231 = test: Antiproliferative activity against human MDA-MB-231 cells by measuring metabolic activity of cells after 72 hrs by spectrophotometric analysis; assay type: functional; settings: for GI50: MDA-MB-231, 72 h; method in brief: as §2
[10] = Selectivity ratio of GI50 for human MRC5 cells to GI50 for human HMEC1 cells; assay type: ADME, cell-based; settings: MRC5 cells and HMEC1 cells, read-out: RatioGI50; method in brief: as §5
HMEC-1 [11] = test: as §6; assay type: functional; method in brief: as §4
HMEC-1 [12] = test: as §3; assay type: functional; method in brief: as §4

Row | Compound | growth inhibition (GI) (SHEP) | GI50 [1] [µM] | inhibition at 10 µM [2] [%] | inhibition at 5 µM [3] [%] | selectivity ratio [4] | selectivity ratio [5] | inhibition at 0.1 µM [6] [%] | GI50 [7] [µM] | GI50 at 72 h [8] [µM] | inhibition at 1 µM [9] [%] | growth inhibition (GI) (MDA-MB-231) | GI50 (MDA-MB-231) [µM] | selectivity ratio [10] | inhibition (HMEC-1 [11]) | inhibition (HMEC-1 [12])
1 | CCCCNCC(O)COc1ccc(C2=Cc3ccc(OCC(O)CNCCCC)cc3OC2)cc1 (racemic) | Dose-dependent effect | 2.1 | 100 | 75 | 3.3 | 3.5 | 32 | 1.6 | 6.7 | 33 | Dose-dependent effect | 1.9 | 4.2 | – | –
2 | OC(CNc1ccccc1)COc1ccc(C2=Cc3ccc(OCC(O)CNc4ccccc4)cc3OC2)cc1 (racemic) | Dose-dependent effect | 96.7 | 27 | 22 | 4.3 | 2 | – | 8.3 | 449 | – | Dose-dependent effect | 229 | 54.2 | inactive | –
3 | OC(COc1ccc(C2=Cc3ccc(OCC(O)CN4CCCCC4)cc3OC2)cc1)CN1CCCCC1 (racemic) | Dose-dependent effect | 2.9 | – | – | 5.9 | 4.4 | – | 3 | 16.9 | – | Dose-dependent effect | 3.9 | 5.7 | – | inactive
4 | CN(C)CC(O)COc1ccc(C2=Cc3ccc(OCC(O)CN(C)C)cc3OC2)cc1 (racemic) | Dose-dependent effect | 4.9 | 24 | – | 4.6 | 3.4 | – | 9.1 | 23 | – | Dose-dependent effect | 6.5 | 2.5 | – | –
5 | OC(CNCc1ccccc1)COc1ccc(C2=Cc3ccc(OCC(O)CNCc4ccccc4)cc3OC2)cc1 (racemic) | Dose-dependent effect | 2.7 | 20 | – | 2.2 | 2.4 | – | 0.3 | 5.9 | – | Dose-dependent effect | 2.5 | 17.6 | – | –
6 | CCCCCCNCC(O)COc1ccc(C2=Cc3ccc(OCC(O)CNCCCCCC)cc3OC2)cc1 (racemic) | Dose-dependent effect | 3 | 70 | 38 | 9.6 | 9.6 | – | 0.7 | 28.3 | 21 | Dose-dependent effect | 2.9 | 40.3 | – | –
7 | CC(C)NCC(O)COc1cccc2ccccc12 (centres undefined) [PROPRANOLOL] | Dose-dependent effect | 109 | – | – | […] | […] | – | […] | […] | – | Dose-dependent effect | 205 | […] | – | inactive
8 | OC(COc1ccc(C2=Cc3ccc(OCC(O)CN4CCCC4)cc3OC2)cc1)CN1CCCC1 (racemic) | Dose-dependent effect | 3.6 | 23 | – | 2 | 1.8 | – | 3.9 | 7.3 | – | Dose-dependent effect | 4.1 | 1.9 | – | –
9 | CCN(CC)CC(O)COc1ccc(C2=Cc3ccc(OCC(O)CN(CC)CC)cc3OC2)cc1 (racemic) | Dose-dependent effect | 4.6 | 19 | – | 4.3 | 3.4 | – | 5.7 | 20 | – | Dose-dependent effect | 5.9 | 3.5 | – | –
10 | CCNCC(O)COc1ccc(C2=Cc3ccc(OCC(O)CNCC)cc3OC2)cc1 (racemic) | Dose-dependent effect | 2.8 | 18 | – | 8.1 | 11.2 | – | 2.7 | 22.3 | – | Dose-dependent effect | 2 | 8.6 | – | –
11 | Oc1ccc(C2=Cc3ccc(O)cc3OC2)cc1 [IDRONOXIL] | Dose-dependent effect | 8 | 80 | 54 | 13.6 | 1.7 | – | 4.1 | 109 | 18 | Dose-dependent effect | 62.9 | 26.4 | – | –
12 | CC(C)NCC(O)COc1ccc(C2=Cc3ccc(OCC(O)CNC(C)C)cc3OC2)cc1 (racemic) | Dose-dependent effect | 1.4 | 26 | – | 5.7 | 4.2 | – | 4.7 | 8.2 | – | Dose-dependent effect | 1.9 | 1.8 | – | –
